# Published values of several laboratories.
# Each line is one published result; the experiments were not run side by side.
# Cell line: PC-3
# Effect on: cell growth or viability
# Technique: MTT
SMILES,conditions,IC50
CCOc1nc(-c2cccc(O)c2)cc(-c2cc3cc(Cl)ccc3nc2N2CCOCC2)c1C#N,72 h,0.174 µM
Cc1nc(N(C)c2ccc3c(c2)/C(=C/c2ccccc2Cl)C(=O)N3C)c2ccccc2n1,,23.7 µM
Cc1ccc(-c2cc(-c3c(Cl)cccc3Cl)c3c(=O)[nH]c(=O)[nH]c3n2)cc1,48 h,48.9 µM
Cc1nc(Nc2ccc3c(c2)CC(=O)N3)c2ccccc2n1,,20.6 µM
Cc1ccc(-c2cc(-c3c(Cl)cccc3Cl)c3c(=O)n(C)c(=O)n(C)c3n2)cc1,48 h,9.89 µM
CCOc1nc(-c2cccc(O)c2)cc(-c2cc3ccccc3nc2N2CCOCC2)c1C#N,72 h,0.118 µM
COc1ccc(-c2cc(-c3cc(OC)ccc3OC)c3c(=O)[nH]c(=O)[nH]c3n2)cc1,48 h,19.1 µM
CCCOc1nc(-c2cccc(O)c2)cc(-c2cc3ccccc3nc2N2CCOCC2)c1C#N,72 h,0.155 µM
COc1cc2ncnc(N(C)c3ccc4c(c3)/C(=C/c3cccc(Cl)c3)C(=O)N4C)c2cc1OC,,5.5 µM
COc1ccc(-c2cc(-c3ccc(C)cc3)nc3c2c(=O)n(C)c(=O)n3C)cc1OC,48 h,38.9 µM
Cc1nc(Nc2ccc3c(c2)/C(=C/c2ccccc2C)C(=O)N3)c2ccccc2n1,,26.7 µM
[NH2][Pt]([NH2])([Cl])[Cl],,8.3 µM
Nc1n[nH]c2nc(-c3cccc(O)c3)cc(-c3cc4ccccc4nc3N3CCOCC3)c12,72 h,0.0564 µM
COc1cccc2c1C(=O)c1c(O)c3c(c(O)c1C2=O)C[C@@](O)(C(=O)CO)C[C@@H]3O[C@H]1C[C@H](N)[C@H](O)[C@H](C)O1,72 h,0.61 µM
